Experiments:
AGS = experiment: Antiproliferative activity against human AGS cells after 72 hrs by MTT assay; assay type: functional
In short: (§1)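 Cells cultured at 37 °C, 5% CO₂ in medium with 10% FBS and penicillin/streptomycin, used within 12-20 passages. Seeded at 2.5×10^3 cells/well for 24 h, then compound added from DMSO stocks at 200-fold final concentration (final DMSO 0.5% v/v). After 72 h, 0.5 mg/mL MTT for 3 h, formazan dissolved in DMSO, A570 read. IC50 from sigmoidal fit; three independent determinations.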

HCT-116 = experiment: Antiproliferative activity against human HCT116 cells after 72 hrs by MTT assay; assay type: functional; settings: HCT-116, 72 h; in short: as §1
BJ = experiment: Antiproliferative activity against human BJ cells assessed as reduction in cell viability at 5 uM incubated for 4 days followed by compound washout measured after 11 days by cell counting method; assay type: cell-based; settings: 96 h
In short: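 Normal BJ fibroblasts synchronized in G1 by 2-day serum starvation (0.1% FBS), released into 10% FBS medium and exposed to 5 μM for 2, 4 or 11 days. After 2 or 4 days drug removed and growth continued in fresh medium up to 11 days. Total cell numbers by automated counter; mean ± S.D., n>6.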

[1] = Intrinsic clearance in pooled male rat liver microsomes assessed per mg protein at 3 uM preincubated for 5 mins followed by NADPH addition measured after 45 mins by LC-MS/MS method; assay type: ADME, microsome; settings: read-out: CLH
In short: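 Pooled female or male rat liver microsomes (0.3 mg protein/mL) with substrate at final 3 μM in 0.1 M phosphate pH 7.4. Pre-incubated 5 min at 37 °C, then started with NADPH (final 1 mM). Sampled at 0–45 min in triplicate, quenched with cold acetonitrile plus internal standard. Parent measured by LC-MS/MS. Midazolam as positive control; no-NADPH negative control.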

Q: What does the source list for `N#C/C(=C\c1cccc2cnccc12)c1c[nH]c2ccccc12`?
A: GI50 (AGS): 1100 nM; GI50 (HCT-116): 1800 nM; Activity (BJ): Non-Toxic; microsomal CLint at 3 µM [1]: 299 µL/min/mg
